MPTP inh – inhibitors of mitochondrial permeability transition pore | isolated mouse mitochondria, Ca2+ swelling absorbance, 30 min | inhibition, % at 10 µM | hit rate 1.4% among 360,000;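 active = inhibition of 50% or more, scaled per plate between neutral and stimulator controls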;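 note: 0% = DMSO wells given calcium and 100% = 1 mM EGTA wells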
CHOP inh – inhibitors of CHOP induction in ER stress response; CHO-K1 CHOP-promoter luciferase, tunicamycin-induced, 15-18 h; inhibition, % at 10 µM; hit rate 3.8% among 220,000;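 active = compounds that reduced the stress-induced luciferase reporter signal by more than about 70% of percent inhibition, limit read from the data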;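 note: 0% = tunicamycin plus vehicle and 100% = wells without tunicamycin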
EBV gp42 inh – EBV gp42 inhibition. inhibition, % (tested at 21.74 µM). Q1HVG2. Fluorescence polarization binding assay, mP read-out. AID 1085. hit rate 0.42% among 220,000; in the data active = inhibition above about 50%
Target sequence (Q1HVG2 whole entry, looked up): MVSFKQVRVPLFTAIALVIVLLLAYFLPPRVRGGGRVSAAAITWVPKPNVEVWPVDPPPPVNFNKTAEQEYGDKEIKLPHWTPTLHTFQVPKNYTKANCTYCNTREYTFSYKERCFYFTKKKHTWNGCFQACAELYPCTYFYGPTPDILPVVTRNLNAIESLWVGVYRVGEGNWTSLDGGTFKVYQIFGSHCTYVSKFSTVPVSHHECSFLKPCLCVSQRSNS
NR3A LBD binder – modulators (binders) of human NR3A ligand-binding domain. NR3A LBD differential scanning fluorimetry, Tm shift; 0% = protein alone, 100% = glycine-bound protein. Tm shift relative to glycine control, % at 25 µM. hit rate 2.5% among 340,000. AID 1259313;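 active = melting temperature shift of at least 10% of the positive control shift, at one fixed dose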
TbMetRS inhib – Trypanosoma brucei MetRS inhibition | purified T. brucei MetRS, ATP depletion, Kinase-Glo luminescence | inhibition, % at 11.9 µM | hit rate 0.4% among 360,000 | AID 624268;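 active = inhibition above a per-plate cutoff of the control wells' mean inhibition plus 3 SD, cut at about 5.5% in these data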;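 note: 0% = DMSO wells median and 100% = median of wells with control inhibitor compound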
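Measured by: Kinase-Glo luciferase luminescence reporting remaining unconsumed ATP. Material: purified T. brucei MetRS enzyme. Doses: 11.9 µM compound single dose, 0.9% DMSO. Medium: HEPES buffer containing pyrophosphatase, BSA, spermine, DTT. Times: 15 min preincubation, 2 h reaction, all 25 °C. Reagent: methionine, ATP and bulk E. coli tRNA.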
WT yeast gro inh – growth inhibition of WT yeast, mitochondrial fusion screen. inhibition, % at 10 µM. mitochondrial fusion phenotypic screen, WT strain. hit rate 2.1% among 190,000; in the data active = inhibition above about 58%; tested in S. cerevisiae
MPTP counter – membrane potential counter-screen of mitochondrial pore inhibitors. inhibition, % at 10 µM. isolated mitochondria, Rhodamine 123 fluorescence. shares compounds with MPTP inh. AID 624504. hit rate 78% among 5,000; in the data active = inhibition above about 22%;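 note: 0% = DMSO vehicle and 100% = positive control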
MPTP abs DR – dose response confirmation of mitochondrial permeability transition pore inhibitors; shares compounds with MPTP inh; isolated mitochondria swelling, absorbance; IC50, µM; hit rate 58% among 780; AID 651561; in the data active = IC50 below about 20 µM
MPTP cs DR – counter-screen for mitochondrial permeability transition pore inhibitors, dose response; shares compounds with MPTP inh; IC50, µM; isolated mitochondria counterscreen, fluorescence read-out; AID 651564; hit rate 49% among 780; in the data active = IC50 below about 80 µM
* marks the source's active call; other numbers are inactive results; i = inactive; . = no result given. Rows were chosen to be rich in hits. Some 6.4% of all compounds tested hit in one or more screens of this group.

SMILES | MPTP inh | CHOP inh | EBV gp42 inh | NR3A LBD binder | TbMetRS inhib | WT yeast gro inh | MPTP counter | others
CCN(CC)S(=O)(=O)c1cccc(NC(=O)COC(=O)c2[nH]c(C)c(C(C)=O)c2C)c1 | 86* | . | . | . | 0 | . | 88*
CCn1nc(C)c(/C=N/NC(=O)c2c[nH]c3ccccc23)c1C | 0 | 11 | -7 | -2 | 1 | 12 | .
CC(C)Cn1c(/C=N/Nc2nc3ccccc3[nH]2)nc2ccccc21 | 100* | -55 | -42 | -8 | 0 | 60* | 74*
CC(C)N1CC2(CC(c3ccc(Cl)cc3Cl)=NO2)CN1C(=O)c1ccc(C(C)(C)C)cc1 (stereo not drawn) | 52* | . | . | . | -1 | . | 14 | MPTP abs DR=8.8*;MPTP cs DR=29*
NS(=O)(=O)c1cccc(NC(=O)Nc2ccc(Cl)cc2)c1 | 89* | 12 | -5 | 36* | 3 | . | 86*
O=C(Nc1cccnc1)Nc1ccc(Br)cc1Cl | 58* | 34 | 2 | -7 | 0 | 14 | 80*
Cc1nnc(Sc2cc(NCCCO)c([N+](=O)[O-])c3nonc23)s1 | 6 | -51 | -9 | -4 | -1 | -6 | .
COc1cccc(C2CC(c3cccs3)=NN2C(=O)CSc2nc3c(cnn3-c3ccc(F)cc3)c(=O)[nH]2)c1OC (stereo not drawn) | -1 | 34 | -9 | -28 | -1 | 12 | .
O=C(O)c1cc(S(=O)(=O)Nc2cc(Cl)ccc2Oc2ccccc2)ccc1O | 72* | . | . | 8 | 0 | . | 86*
Cc1ccc(NC(=O)COc2cccc(/C=C3\SC(=S)N(CCC(=O)O)C3=O)c2)cc1Cl | 51* | 98* | -14 | -3 | 0 | . | 26*
COc1ccc(N(CC(=O)N/N=C/c2cc(OC)ccc2OC)S(=O)(=O)c2ccccc2)cc1 | 2 | . | . | 2 | 0 | . | .
O=C(NC1CCCCC1)c1sc(=S)n2c1[nH]c(=O)c1ccccc12 | 90* | 27 | 3 | 1 | 0 | 64* | 92*
COC(=O)C(NC(=O)c1ccc(F)cc1)(Nc1ncc(S(=O)(=O)c2ccc([N+](=O)[O-])cc2)s1)C(F)(F)F (stereo not drawn) | 90* | 1 | -2 | 0 | 0 | 9 | 88*
COC(=O)Cn1c2ccc(Cl)cc2c2nc(C)sc21 | 3 | 7 | -8 | 2 | 0 | . | .
COC(=O)/C(=C\Nc1ccc(Cl)c2ccccc12)c1ncc(C(F)(F)F)cc1Cl | 8 | -9 | 5 | 0 | -2 | 15 | .
Cc1sc2c(c1C)c(=O)n(-c1ccc(F)cc1)c(=O)n2CC(=O)NCc1ccco1 | 0 | 31 | -19 | 1 | -1 | -10 | .
COc1ccc(-c2cn3c(C)c(C(=O)Nc4cccc(NC(C)=O)c4)sc3n2)cc1 | 80* | 0 | -4 | 13* | -1 | 15 | 23*
CCCc1nc2ccccc2[nH]1 | 0 | -17 | -1 | 0 | 0 | 7 | .
Fc1ccc(NC(=S)NNc2ncc(C(F)(F)F)cc2Cl)c(F)c1 | 94* | 34 | -2 | -8 | 0 | 28 | 94*
CCN1CCN(Cc2ccc(NC(=O)c3cc(NC(=O)C(=O)c4c[nH]c5ccccc45)cc(OC)c3)cc2C(F)(F)F)CC1 | -1 | 49 | -16 | -18 | -2 | . | .
Cc1onc(-c2ccccc2)c1C(=O)NNC(=S)NC(=O)c1ccc(Br)cc1 | 68* | 61 | 7 | -5 | 0 | 31 | 29*
Cc1nnc(SCC(=O)N2c3ccccc3CC2C)[nH]c1=O (stereo not drawn) | 1 | -1 | 0 | 0 | 0 | 2 | .
CCSc1nnc(NC(=O)C(CC)(C(F)(F)F)C(F)(F)F)s1 | 54* | 21 | -2 | -5 | 0 | -2 | 106*
Cc1ccc([N+](=O)[O-])cc1N=Nc1c(-c2ccc([N+](=O)[O-])cc2)[nH]n(C(N)=S)c1=O | 99* | 78* | 107* | 30* | -1 | 25 | 69*
Cc1cc(C)c(C(=O)Nc2ccc(Br)c(C(F)(F)F)c2)c(C)c1 | 58* | 59 | -3 | -6 | 0 | 81* | 83*
COC(=O)c1cccc(NC(=S)Nc2ccc(Cl)c(Cl)c2)c1 | 80* | 12 | 1 | 23* | -1 | . | 91*
CCN(CC)S(=O)(=O)c1cccc(C(=O)N[C@H](C(=O)Nc2nc3ccccc3s2)C(C)C)c1 | 5 | 35 | 0 | 2 | 0 | 6 | .
